Laboratory results published in ChEMBL document CHEMBL1165860, “Synthesis and potential cytotoxic activity of new phenanthrylphenol-pyrrolobenzodiazepines” (2010).
Activity calls are given as the source filed them. No cut-off for these calls is given here.

Assays:
MCF7 [1] = assay: Induction of apoptosis in human MCF7 cells assessed as increase of caspase 8 activation at 4 uM after 1 hr by […] method; format: functional, cell-based
How it was run: (§1)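 Colorimetric caspase-8 kit on lysates of treated MCF-7 cells. The IETD-pNA substrate was incubated with cell lysate at 37 °C for 1 h, and absorbance was read at 405 nm. Untreated cells served as the control.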

HT-29 = assay: Growth inhibition of human HT-29 cells after 24 hrs by MTT assay; format: functional; conditions: HT-29, 24 h
HL-60(TB) = assay: Growth inhibition of human HL-60(TB) cells after 24 hrs by MTT assay; format: functional; conditions: HL-60, 24 h
SNB-75 = assay: Growth inhibition of human SNB75 cells after 24 hrs by MTT assay; format: functional; conditions: SNB-75, 24 h
SK-MEL-5 = assay: Growth inhibition of human SK-MEL-5 cells after 24 hrs by MTT assay; format: functional; conditions: SK-MEL-5, 24 h
A549 = assay: Growth inhibition of human A549 cells after 24 hrs by MTT assay; format: functional; conditions: A549, 24 h
MCF7 [2] = assay: Increase of PARP cleavage in human MCF7 cells at 4 uM after 24 hrs by Western blot analysis; format: functional, cell-based
How it was run: (§2)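 MCF-7 cells were grown in DMEM with 10% FCS and penicillin/streptomycin at 37 °C in 5% CO2, then treated for 24 h. Cells were lysed in ice-cold RIPA buffer with protease inhibitors and NaF. Protein was measured by Bradford assay, and 30 µg per lane was run on 12% SDS-PAGE and transferred to PVDF. Antibody steps: primary at 4 °C overnight, HRP secondary 1:2000, chemiluminescent detection.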

NCI-H460 = assay: Growth inhibition of human NCI-H460 cells after 24 hrs by MTT assay; format: functional; conditions: NCI-H460, 24 h
MDA-MB-435 = assay: Growth inhibition of human MDA-MB-435 cells after 24 hrs by MTT assay; format: functional; conditions: MDA-MB-435, 24 h
MCF7 [3] = assay: Cytotoxicity against human MCF7 cells at 4 uM after 24 hrs by MTT assay relative to control; format: functional, cell-based
How it was run: (§3)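 MCF-7 cells were seeded at 10,000 cells/well in DMEM with 10% fetal calf serum. They were exposed to 0.5, 1, 2 and 4 µM for 24 h. MTT reduction to formazan was read at 570 nm, with untreated controls taken as 100% viability. DMSO-treated cells served as an additional control.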

MOLT-4 = assay: Growth inhibition of human MOLT4 cells after 24 hrs by MTT assay; format: functional; conditions: MOLT-4, 24 h
HOP-62 = assay: Growth inhibition of human HOP62 cells after 24 hrs by MTT assay; format: functional; conditions: HOP-62, 24 h
TK-10 = assay: Growth inhibition of human TK10 cells after 24 hrs by MTT assay; format: functional; conditions: TK-10, 24 h
A498 = assay: Growth inhibition of human A498 cells after 24 hrs by MTT assay; format: functional; conditions: A498, 24 h
NCI-H522 = assay: Growth inhibition of human NCI-H522 cells after 24 hrs by MTT assay; format: functional; conditions: NCI-H522, 24 h
MCF7 [4] = assay: Increase of cytosolic cytochrome c level in human MCF7 cells at 2 uM after 24 hrs by Western blot analysis; format: functional, cell-based; how it was run: as §2
HCT-15 = assay: Growth inhibition of human HCT15 cells after 24 hrs by MTT assay; format: functional; conditions: HCT-15, 24 h
SK-MEL-28 = assay: Growth inhibition of human SK-MEL-28 cells after 24 hrs by MTT assay; format: functional; conditions: SK-MEL-28, 24 h
MCF7 [5] = assay: Cell cycle arrest in human MCF7 cells assessed as accumulation at G0 phase at 2 uM after 24 hrs using propidium iodide staining by flow cytometry; format: functional
How it was run: (§4)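 MCF-7 cells were grown in DMEM with 10% fetal calf serum, penicillin and streptomycin, at 37 °C in 5% CO2. They were treated for 24 h at 2 and 4 µM, with DMSO-treated cells as controls. Cells were trypsinised, fixed in ice-cold 70% ethanol at 4 °C for 30 min, and RNaseA-treated at 37 °C for 30 min. Phases were read by flow cytometry.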

DU-145 = assay: Growth inhibition of human DU145 cells after 24 hrs by MTT assay; format: functional; conditions: DU-145, 24 h
MCF7 [6] = assay: Cell cycle arrest in human MCF7 cells assessed as accumulation at S phase at 4 uM after 24 hrs using propidium iodide staining by flow cytometry; format: functional; how it was run: as §4
MCF7 [7] = assay: Cell cycle arrest in human MCF7 cells assessed as accumulation at G0 phase at 4 uM after 24 hrs using propidium iodide staining by flow cytometry; format: functional; how it was run: as §4
SNB-19 = assay: Growth inhibition of human SNB19 cells after 24 hrs by MTT assay; format: functional; conditions: SNB-19, 24 h
MCF7 [8] = assay: Cell cycle arrest in human MCF7 cells assessed as accumulation at G2/M phase at 2 uM after 24 hrs using propidium iodide staining by flow cytometry; format: functional; how it was run: as §4
UACC-257 = assay: Growth inhibition of human UACC257 cells after 24 hrs by MTT assay; format: functional; conditions: UACC-257, 24 h
OVCAR-3 = assay: Growth inhibition of human OVCAR-3 cells after 24 hrs by MTT assay; format: functional; conditions: OVCAR-3, 24 h
MCF7 [9] = assay: Induction of apoptosis in human MCF7 cells assessed as increase of caspase 8 activation at 2 uM after 1 hr by […] method; format: functional, cell-based; how it was run: as §1
CAKI-1 = assay: Growth inhibition of human Caki1 cells after 24 hrs by MTT assay; format: functional; conditions: CAKI-1, 24 h
OVCAR-5 = assay: Growth inhibition of human OVCAR5 cells after 24 hrs by MTT assay; format: functional; conditions: OVCAR-5, 24 h
MCF7 [10] = assay: Growth inhibition of human MCF7 cells after 24 hrs by MTT assay; format: functional; conditions: MCF7, 24 h
MCF7 [11] = assay: Cytotoxicity against human MCF7 cells at 2 uM after 24 hrs by MTT assay relative to control; format: functional; how it was run: as §3
SK-MEL-2 = assay: Growth inhibition of human SK-MEL-2 cells after 24 hrs by MTT assay; format: functional; conditions: SK-MEL-2, 24 h
MCF7 [12] = assay: Cell cycle arrest in human MCF7 cells assessed as accumulation at S phase at 2 uM after 24 hrs using propidium iodide staining by flow cytometry; format: functional; how it was run: as §4
Nucleic Acid = assay: Inhibition of Escherichia coli pBR322 DNA cleavage after 16 hrs by RED100-restriction endonuclease digestion assay; format: nucleic-acid assay
How it was run: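 pBR322 DNA was preincubated with compound at final 2, 4, 8, 16 and 32 µM for 16 h at 37 °C. BamHI (10 U/µl) in BamHI buffer was then added for 2 h at 37 °C. Products were separated on agarose in 0.5× Tris–acetate EDTA at 80 V for 1 h and stained with ethidium bromide. Cut and uncut DNA served as controls.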

COc1cc2c(cc1OCCCOc1ccc(-c3cc4ccccc4c4ccccc34)cc1)N=C[C@@H]1CCCN1C2=O
Activity (MCF7 [1]): Active
GI50 (HT-29): 890 nM
GI50 (HL-60(TB)): 170 nM
GI50 (SNB-75): 210 nM
GI50 (SK-MEL-5): 1060 nM
GI50 (A549): 720 nM
Activity (MCF7 [2]): Active
GI50 (NCI-H460): 1040 nM
GI50 (MDA-MB-435): 240 nM
Activity (MCF7 [3]): Active
GI50 (MOLT-4): 180 nM
GI50 (HOP-62): 1000 nM
GI50 (TK-10): 600 nM
GI50 (A498): 690 nM
GI50 (NCI-H522): 120 nM
Activity (MCF7 [4]): Active
GI50 (HCT-15): 1180 nM
GI50 (SK-MEL-28): 1260 nM
Activity (MCF7 [5]): 4.47%
GI50 (DU-145): 400 nM
Activity (MCF7 [6]): 13.05%
Activity (MCF7 [7]): 8.35%
GI50 (SNB-19): 1160 nM
Activity (MCF7 [8]): 10.7%
GI50 (UACC-257): 1360 nM
GI50 (OVCAR-3): 250 nM
Activity (MCF7 [9]): Active
GI50 (CAKI-1): 400 nM
GI50 (OVCAR-5): 1200 nM
GI50 (MCF7 [10]): 170 nM
Activity (MCF7 [11]): <=50%
GI50 (SK-MEL-2): 40 nM
Activity (MCF7 [12]): 17.29%
inhibition (Nucleic Acid): Dose-dependent effect
